RAD54 inh – inhibitors of human RAD54 branch migration | Q92698 | RAD54 Holliday junction branch migration, FAM/BHQ fluorescence | inhibition, % at 10.4 µM | 0.14% of 360,000 active | AID 602329;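 active = mean normalized replicate activity at least 40 and at least half of replicates scoring 40 or more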;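 also: 0% = median of neutral control wells and 100% = median of positive control wells; inhibitors cause a drop in the FAM fluorescence signal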
Ecoli rRNA inh – inhibitors of bacterial rRNA selective over humanized ribosomes. GFP signal change (wild-type ribosome), % (test concentration not listed). 1.6% of 350,000 active. AID 720706. E. coli WT GFP vs humanized-ribosome RFP mutants, fluorescence, 24 h; stronger effect = lower value; DMSO median 0, no signal -100;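 active = significant combined selectivity score with lowered wild-type GFP, culture density cut under 30%, mutant RFP and density less affected; inactive = any of these conditions unmet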
RAD52 anneal inh – RAD52 (human) annealing inhibition | P43351 | recombinant RAD52 DNA annealing, FRET fluorescence | inhibition, % at 18.7 µM | 0.46% of 360,000 active;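 active = every replicate showing at least 50% inhibition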
Xi reactivation – reactivates the inactive X chromosome in mouse fibroblasts. XiGFP mouse fibroblasts, % GFP-positive cells imaging, 3 d; cells co-treated with 5-aza-dC sensitizer; scaled so ellipticine positive control = 100%. activation, % at 7.58 µM. AID 743238. 0.055% of 360,000 active;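 active = mean normalized replicate activation at least 10% and every replicate at or above 10%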;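 also: 0% = median of on-plate neutral control wells and 100% = ellipticine 6 µM median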
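Material: XiGFP fibroblasts, SV40-immortalized. Buffer or medium: DMEM plus 5-aza-dC sensitizer. Compound: single concentration per compound, delivered by pin transfer. Times: 3 days compound exposure. Controls: ellipticine 6 µM.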
PglD DTNB – blocks C. jejuni PglD acetyltransferase activity. purified PglD enzyme, DTNB colorimetric CoA detection. AID 602405. inhibition, % at 12.5 µM. 0.098% of 360,000 active; in the data active = inhibition above about 16%, passing the limit was not always enough
E-selectin induc – induces E-selectin expression in human endothelial cells. P16581. HUVEC E-selectin immunofluorescence imaging; normalized: neutral wells 0, TNF-alpha wells 100. activation, % at 7.58 µM. 0.37% of 260,000 active. AID 686992;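 active = mean E-selectin-positive cell signal at least 10% of the positive control, reached in at least 60% of replicates, without over 20% cell loss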
Target sequence (P16581 whole entry, looked up): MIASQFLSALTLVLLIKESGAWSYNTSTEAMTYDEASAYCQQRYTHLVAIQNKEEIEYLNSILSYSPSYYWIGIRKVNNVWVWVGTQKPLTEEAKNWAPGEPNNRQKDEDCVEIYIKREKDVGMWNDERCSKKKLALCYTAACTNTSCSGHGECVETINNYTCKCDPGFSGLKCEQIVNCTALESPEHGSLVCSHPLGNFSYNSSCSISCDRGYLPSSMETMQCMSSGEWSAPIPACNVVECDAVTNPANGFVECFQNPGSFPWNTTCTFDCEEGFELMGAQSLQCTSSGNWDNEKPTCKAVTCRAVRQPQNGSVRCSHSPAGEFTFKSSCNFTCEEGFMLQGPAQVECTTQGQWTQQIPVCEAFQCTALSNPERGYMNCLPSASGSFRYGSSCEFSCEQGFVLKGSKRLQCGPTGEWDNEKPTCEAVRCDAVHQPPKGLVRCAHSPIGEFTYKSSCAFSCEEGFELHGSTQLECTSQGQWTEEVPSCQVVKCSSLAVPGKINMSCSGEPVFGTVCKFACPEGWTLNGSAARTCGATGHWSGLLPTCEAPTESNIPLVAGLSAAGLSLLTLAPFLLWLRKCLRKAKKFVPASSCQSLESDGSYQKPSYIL
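Assay system: HUVEC, human umbilical vein endothelial cells / Amount: 3,000 HUVEC/well / Controls: TNF-alpha positive control, DMSO neutral control / Compound dosing: single concentration / Medium: EGM-2 over gelatin coat / Evaluation: percent E-selectin-positive cells / Signal: immunofluorescence imaging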
RAD52 DNA ctr – counter-screen for RAD52 inhibitors: DNA binding compounds. Salmon sperm DNA/acridine orange FP displacement. shares compounds with RAD52 anneal inh. AC50, µM. 8% of 1,000 active;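 active = fitted half-maximal concentration for signal loss at or below twice the highest dose tested, in every separate run, actives reach about 64 µM in these data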
* = called active by the depositor; i = inactive; ? = inconclusive; / = no result shown. The list is not random: actives were taken first. Their share in the collection is about 2%.

SMILES	RAD54 inh	Ecoli rRNA inh	RAD52 anneal inh	Xi reactivation	PglD DTNB	E-selectin induc	RAD52 DNA ctr
CCc1c(C2CC2)ncn1Cc1cccc(-c2ccccc2)c1	/	-54	78*	0	/	0	i
C[C@@H]1CN([C@H](C)CO)C(=O)c2cc(NS(=O)(=O)c3ccc(Cl)cc3)ccc2O[C@H]1CN(C)S(=O)(=O)c1ccc(Cl)cc1	1	-2	0	0	1	1	/
Cc1nc(N=C(N)N)nc2ccccc12	/	16	61*	0	/	2	i
COc1ccc(NC(=O)O[C@@H](C)[C@@H]2CN3CCc4c([nH]c5ccc(-c6ccc(OC)cc6)cc45)[C@@H]3C[C@@H]2N(C)C(=O)Nc2ccc(OC)cc2)cc1	-4	-27*	53*	0	-3	0	i
C=CCN1CCc2nc(N)sc2CC1	12	/	66*	0	-1	1	i
CCn1c2ccccc2c2cc(CN3CCN(Cc4cc(OC)ccc4O)CC3)ccc21	5	-9	54*	0	2	-4	i
O=C(Nc1ccc(F)cc1)N1CC(=O)N2[C@@H](CO)[C@@H](c3ccc(C#Cc4ccc(F)cc4)cc3)[C@@H]2C1	/	-43	-11	0	/	2	/
Cc1cccc(CN2C(=O)c3ccccc3S(=O)(=O)c3ccc(C(=O)NCCCN4CCCC4)cc32)c1	18	5	51*	0	-3	/	i
O=C(/C=C/c1ccccc1Cl)Nc1cccc(S(=O)(=O)NC2=NCCCCC2)c1	/	/	/	0	/	/	/
C[C@@H]1CCCCO[C@H](CN(C)C(=O)c2ccncc2)[C@@H](C)CN([C@@H](C)CO)C(=O)c2cc(NC(=O)C3CCCCC3)ccc2O1	-4	2	4	4	-1	0	/
C[C@@H]1CN([C@H](C)CO)C(=O)c2cc(C#CC3CCCCC3)cnc2O[C@@H]1CN(C)S(=O)(=O)c1ccc(F)cc1	5	4	7	-1	0	0	/
N#C[C@@H]1[C@@H](c2ccccc2)[C@@H](CO)N1C(=O)C1CCCC1	-4	1	1	0	3	1	/
CCOC(=O)C1(CCc2ccccc2)CCN(C(=O)CCn2cncn2)CC1	/	0	5	0	/	/	/
Cc1ccccc1Nc1c([N+](=O)[O-])cncc1[N+](=O)[O-]	-6	7	9	0	0	0	/
NCCCC[C@H]1CNC(=S)N1CCc1cc(C(F)(F)F)cc(C(F)(F)F)c1	2	-22	67*	0	1	0	i
Cc1ccc(S(=O)(=O)NCC[C@@H]2CC[C@@H](NC(=O)CCN3CCCCC3)[C@H](CO)O2)cc1	0	2	-10	1	2	0	/
COCC(=O)N1C[C@@H]2[C@H](c3ccccc31)[C@@H](CO)N2Cc1ccccc1	-10	-3	-17	0	0	0	/
O=C(N/N=C/c1cccnc1)c1ccc(CN2c3cccc4cccc(c34)S2(=O)=O)cc1	2	-18*	-28	0	14	6	/
CCOc1ccc(CCN2C(=S)N([C@@H](Cc3ccc(O)cc3)CN3CCC[C@@H]3CN3C(=S)NC[C@@H]3CC(C)C)C[C@@H]2Cc2ccc(O)cc2)cc1	-8	10	67*	0	0	?	i
CC(=O)OCCc1c2ccccc2c(CCCN(C)C)c2ccccc12	/	15	69*	0	/	/	i
CC(C)CC#Cc1cnc2c(c1)C(=O)N([C@@H](C)CO)C[C@@H](C)[C@@H](CN(C)C(=O)c1cnccn1)O2	-16	1	-6	-1	-7	1	/
N=C(N)c1ccc(/C=C/c2ccc(C(=N)N)cc2O)cc1	/	33	97*	0	/	0	i
CSc1ncnc2c1cnn2-c1ccc(C)cc1C	/	-5	-5	0	/	-1	/
COc1ccc(Cn2cc(CN3CC(N4CCN(Cc5ccccc5F)CC4)CS3(=O)=O)nn2)cc1 (stereo unspecified)	/	-1	-3	0	/	9	/
N#Cc1ccc(N)cc1OCCCN1CCCCC1	1	-2	86*	0	-3	0	i
SMILES	RAD54 inh	Ecoli rRNA inh	RAD52 anneal inh	Xi reactivation	PglD DTNB	E-selectin induc	RAD52 DNA ctr
Cc1cc(=O)[nH]c2ccccc12	4	/	/	/	-3	/	/
CCC/C(=C1/c2ccccc2C(=O)N1c1ccccc1)c1ccc2[nH]ccc2c1	-2	-20	-5	0	0	1	/
CCN(Cc1ccncc1)Cc1ccc(OC)cc1OC	0	5	99*	0	1	7	i
CN/C(=C\[N+](=O)[O-])NCCSCc1ccc(CN(C)C)o1	-10	/	61*	0	-7	3	i
CCn1c(SCC(N)=O)nc2sc3c(c2c1=O)CCN(C)C3	31	-1	56*	0	-3	0	i
COCC(=O)N(C)C[C@H]1Oc2cc(-c3ccncc3)ccc2S(=O)(=O)N([C@@H](C)CO)C[C@@H]1C	-6	1	8	-1	3	0	/
CNC[C@@H]1Oc2c(NS(C)(=O)=O)cccc2C(=O)N([C@H](C)CO)C[C@@H]1C	-2	6	3	1	3	-8	/
COc1cc2ccccc2cc1C(=O)N(CCN(C)C)c1nc2ccc(Br)cc2s1	7	-7	51*	0	-2	0	i
CC(=O)Nc1cccc(OCCCOc2ccc([N+](=O)[O-])cc2)c1	/	3	0	0	/	2	/
CCn1cc(C(=O)NN)c(=O)c2cc(F)c(N3CCN(C)CC3)cc21	3	-30	97*	0	-3	0	i
COc1ccc(NC(=O)Nc2ccc3c(c2)C(=O)N([C@H](C)CO)C[C@H](C)[C@H](CN(C)Cc2ccc(C(=O)Nc4ccccc4N)cc2)OCCCC[C@@H](C)O3)cc1	/	2	39	0	/	0	/
O=S(=O)(c1cccc(F)c1)N1[C@@H]2CNC[C@H]1C2c1ccc(-c2cccc(F)c2)cc1 (stereo partly specified)	/	-55	43	0	/	1	/
CCn1c(C)c(C(C)=O)c(NCc2ccccc2)nc1=S	7	-7	68*	/	-2	/	i
COc1cc2nc(Nc3cccc(F)c3)nc(N)c2cc1OC	36	-25	61*	0	4	0	i
COc1ccc(/C=C2\SC(=O)N(CCC(=O)Nc3ccccc3)C2=O)cc1OC	/	/	/	0	/	/	/
O=C(CCl)NCCN1C(=O)S/C(=C\c2cccnc2)C1=O	/	8	90*	0	/	3	i
O=C(NCCc1ccccc1)C1CCN(S(=O)(=O)c2cccs2)CC1	-3	/	/	/	3	/	/

Screens from PubChem.
